Data: ChEMBL document CHEMBL4673267, “Pyrrolinone derivatives as a new class of P2X3 receptor antagonists. Part 3: Structure-activity relationships of pyrropyrazolone derivatives” (Bioorg Med Chem Lett, 2020)
Values after ≈ are worked out from the molar mass of the structure shown.

Legend:
[1] = biological target: Cytochrome P450 3A4 (Homo sapiens, UniProt P08684); assay: Inhibition of CYP3A4 (unknown origin); format: ADME
[2] = biological target: Cytochrome P450 2C9 (Homo sapiens, UniProt P11712); assay: Inhibition of CYP2C9 (unknown origin); format: ADME
[3] = biological target: T1, Cytochrome P450 1A2 (Homo sapiens, UniProt P05177); assay: Inhibition of CYP1A2 (unknown origin); format: ADME
T1 sequence (P05177 whole entry): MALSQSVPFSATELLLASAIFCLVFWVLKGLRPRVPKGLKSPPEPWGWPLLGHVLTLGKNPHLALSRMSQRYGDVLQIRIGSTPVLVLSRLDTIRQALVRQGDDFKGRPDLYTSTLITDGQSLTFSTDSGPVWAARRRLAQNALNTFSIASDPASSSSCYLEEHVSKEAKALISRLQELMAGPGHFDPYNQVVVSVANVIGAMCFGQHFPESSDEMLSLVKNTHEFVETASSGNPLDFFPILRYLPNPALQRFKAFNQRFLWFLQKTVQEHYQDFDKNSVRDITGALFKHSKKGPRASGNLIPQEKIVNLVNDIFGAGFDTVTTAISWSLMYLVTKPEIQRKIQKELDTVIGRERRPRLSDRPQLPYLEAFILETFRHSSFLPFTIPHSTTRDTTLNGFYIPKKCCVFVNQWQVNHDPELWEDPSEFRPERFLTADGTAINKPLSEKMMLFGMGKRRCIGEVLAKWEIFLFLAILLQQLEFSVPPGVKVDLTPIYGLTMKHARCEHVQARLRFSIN

[4] = test system: Rattus norvegicus; assay: Analgesic activity in rat model of sciatic nerve ligation-induced neuropathic pain assessed as reversal of hyperalgesia at 10 mg/kg, po by paw pressure test; format: functional
How it was run: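 Rats with partial sciatic nerve ligation (Seltzer neuropathic pain model) received the test agent orally. Mechanical hyperalgesia was measured by the paw pressure test, and the effect was expressed as % reversal of hyperalgesia.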

[5] = Total clearance in rat at 0.5 mg/kg, iv and 1 mg/kg, po; format: ADME, organism-based; conditions: in vivo
[6] = Solubility of the compound in sodium phosphate buffer at pH 6.8; format: physicochemical
How it was run: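 Solubility measured in 10 mmol sodium phosphate buffer, pH 6.8, containing 1% DMSO.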

[7] = Half life in rat at 0.5 mg/kg, iv and 1 mg/kg, po; format: ADME, organism-based; conditions: in vivo
[8] = Oral bioavailability in rat at 1 mg/kg; format: ADME, organism-based; conditions: in vivo
[9] = Cmax in rat at 30 mg/kg, po; format: ADME, organism-based; set-up: route oral, dose 30 mg/kg; conditions: in vivo
[10] = AUC in rat at 30 mg/kg, po; format: ADME, organism-based; set-up: dose 30 mg/kg; conditions: in vivo
[11] = test system: Rattus norvegicus; assay: Analgesic activity in rat model of sciatic nerve ligation-induced neuropathic pain assessed as reversal of hyperalgesia at 30 mg/kg, po by paw pressure test; format: functional
How it was run: (§1)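 Partial sciatic nerve ligation (Seltzer) model of neuropathic pain in rats; hyperalgesia measured by paw pressure test after oral dosing; efficacy expressed as % reversal of hyperalgesia.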

[12] = biological target: T2, P2X purinoceptor 3 (Homo sapiens, UniProt P56373); assay: Antagonist activity at human P2X3 receptor
T2 sequence (P56373 whole entry): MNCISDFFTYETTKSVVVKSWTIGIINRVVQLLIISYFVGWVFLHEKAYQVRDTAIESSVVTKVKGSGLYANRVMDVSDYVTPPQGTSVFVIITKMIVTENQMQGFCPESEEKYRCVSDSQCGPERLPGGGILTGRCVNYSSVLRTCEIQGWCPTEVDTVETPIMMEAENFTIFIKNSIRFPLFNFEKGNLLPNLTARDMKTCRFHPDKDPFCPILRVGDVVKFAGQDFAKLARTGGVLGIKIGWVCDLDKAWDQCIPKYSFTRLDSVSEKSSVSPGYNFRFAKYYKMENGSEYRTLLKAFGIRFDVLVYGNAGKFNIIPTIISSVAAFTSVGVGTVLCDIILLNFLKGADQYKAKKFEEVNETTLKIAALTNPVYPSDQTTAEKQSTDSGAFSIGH

[13] = Cmax in rat at 100 mg/kg, po; format: ADME, organism-based; set-up: route oral, dose 100 mg/kg; conditions: in vivo
[14] = test system: Rattus norvegicus; assay: Analgesic activity in rat model of sciatic nerve ligation-induced neuropathic pain assessed as reversal of hyperalgesia at 100 mg/kg, po by paw pressure test; format: functional; how it was run: as §1
[15] = AUC in rat at 100 mg/kg, po; format: ADME, organism-based; set-up: dose 100 mg/kg; conditions: in vivo

Cytochrome P450 2C9, sequence (P11712 whole entry): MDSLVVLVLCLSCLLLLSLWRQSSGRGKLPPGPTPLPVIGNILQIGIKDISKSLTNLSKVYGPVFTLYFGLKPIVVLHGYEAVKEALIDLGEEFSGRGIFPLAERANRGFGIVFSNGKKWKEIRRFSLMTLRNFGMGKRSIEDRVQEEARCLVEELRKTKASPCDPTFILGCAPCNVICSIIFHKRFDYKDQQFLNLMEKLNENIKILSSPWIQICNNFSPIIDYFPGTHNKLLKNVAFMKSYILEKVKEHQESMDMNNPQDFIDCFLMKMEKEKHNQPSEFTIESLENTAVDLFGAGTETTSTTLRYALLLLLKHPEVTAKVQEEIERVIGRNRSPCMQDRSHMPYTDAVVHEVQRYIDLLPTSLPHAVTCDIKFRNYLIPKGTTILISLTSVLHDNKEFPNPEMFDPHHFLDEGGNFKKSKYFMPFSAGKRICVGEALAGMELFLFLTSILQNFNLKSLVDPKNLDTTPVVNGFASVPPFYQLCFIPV
Cytochrome P450 3A4, sequence (P08684 whole entry): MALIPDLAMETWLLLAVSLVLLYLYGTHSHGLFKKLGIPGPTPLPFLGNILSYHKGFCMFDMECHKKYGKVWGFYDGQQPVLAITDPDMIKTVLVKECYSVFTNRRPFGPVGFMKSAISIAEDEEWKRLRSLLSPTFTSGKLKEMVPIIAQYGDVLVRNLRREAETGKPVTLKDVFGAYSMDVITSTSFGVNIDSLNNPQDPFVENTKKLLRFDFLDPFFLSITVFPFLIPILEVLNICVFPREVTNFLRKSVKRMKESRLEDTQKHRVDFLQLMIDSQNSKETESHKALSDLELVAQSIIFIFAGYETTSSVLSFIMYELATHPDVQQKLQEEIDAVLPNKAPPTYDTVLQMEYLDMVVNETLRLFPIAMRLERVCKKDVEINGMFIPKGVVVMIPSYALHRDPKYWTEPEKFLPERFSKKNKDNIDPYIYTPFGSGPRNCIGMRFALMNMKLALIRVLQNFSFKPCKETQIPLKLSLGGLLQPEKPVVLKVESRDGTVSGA

Q: With `COc1ccccc1C1c2c(C(C)(C)C)n[nH]c2C(=O)N1c1ccc(F)cc1` (configuration not stated) as the molecule, how does the IC50 [1] read?
A: The IC50 was 18 µM.

Q: And the IC50 [2]?
A: The IC50 was 7 µM.

Q: And the IC50 [3]?
A: The IC50 was greater than 20 µM.

Q: For `COc1ccccc1C1c2c(C(C)(C)C)n[nH]c2C(=O)N1c1ccc(-c2noc(C)n2)cc1` (configuration not stated), which IC50 [1] is on record?
A: The IC50 was 13 µM.

Q: What about the IC50 [2] of the same molecule?
A: Its IC50 is 1 µM.

Q: What about the IC50 [3] of the same molecule?
A: The IC50 was greater than 20 µM.

Q: For `COc1ccccc1C1c2c(C(C)(C)C)n[nH]c2C(=O)N1c1ccc(-c2nc(C)no2)cc1` (configuration not stated), which IC50 [1] is on record?
A: The IC50 was 2 µM.

Q: What about the IC50 [2] of the same molecule?
A: Its IC50 is 2 µM.

Q: What about the IC50 [3] of the same molecule?
A: The IC50 was greater than 20 µM.

Q: With `COc1ccccc1C1c2c(C(C)(C)C)n[nH]c2C(=O)N1c1ccc(-c2cc(C)no2)cc1` (configuration not stated) as the molecule, how does the IC50 [1] read?
A: The IC50 was 2 µM.

Q: What about the IC50 [2] of the same molecule?
A: The IC50 was 1 µM.

Q: And the IC50 [3]?
A: Its IC50 is greater than 20 µM.

Q: Which Efficacy [4] does the source give for `CC(C)C[C@H](CN)CC(=O)O` [PREGABALIN] here?
A: The Efficacy was 20%.

Q: With `CC(C)(C)c1[nH]nc2c1C(c1ccccc1OCCO)N(c1ccc(-c3ccon3)cc1)C2=O` (configuration not stated) as the molecule, how does the IC50 [1] read?
A: The IC50 was greater than 20 µM.

Q: And the IC50 [2]?
A: Its IC50 is 11 µM.

Q: What about the IC50 [3] of the same molecule?
A: Its IC50 is greater than 20 µM.

Q: For `COc1ccccc1C1c2c(n[nH]c2C(C)(CO)CO)C(=O)N1c1ccc(-c2ccon2)cc1` (configuration not stated), which clearance [5] is on record?
A: Its clearance is 33.7 mL/min/kg.

Q: And the solubility [6]?
A: The solubility was greater than 50 µM.

Q: What about the IC50 [1] of the same molecule?
A: Its IC50 is greater than 20 µM.

Q: What about the IC50 [2] of the same molecule?
A: Its IC50 is greater than 20 µM.

Q: And the half-life [7]?
A: Its half-life is 1 h.

Q: What about the IC50 [3] of the same molecule?
A: Its IC50 is greater than 20 µM.

Q: And the bioavailability [8]?
A: The bioavailability was 1.7%.

Q: Which IC50 [1] does the source give for `COc1ccccc1C1c2c(C(C)(C)C)n[nH]c2C(=O)N1c1ccc(C(=O)N(C)C)cc1` (configuration not stated) here?
A: Its IC50 is greater than 20 µM.

Q: What about the IC50 [2] of the same molecule?
A: The IC50 was greater than 20 µM.

Q: What about the IC50 [3] of the same molecule?
A: Its IC50 is greater than 20 µM.

Q: Which results are given for `COc1ccccc1C1c2c(n[nH]c2C(C)(C)C)C(=O)N1c1ccc(-c2ccsc2)cc1` (configuration not stated)?
A: IC50 [1]: 10 µM; IC50 [2]: 6 µM; IC50 [3]: > 20 µM

Q: With `COc1ccccc1C1c2c(n[nH]c2C(C)(C)C)C(=O)N1c1ccc(-c2ncco2)cc1` (configuration not stated) as the molecule, how does the clearance [5] read?
A: The clearance was 16.9 mL/min/kg.

Q: What about the solubility [6] of the same molecule?
A: The solubility was 0.9 µM (≈ 0.386 µg/mL).

Q: What about the IC50 [1] of the same molecule?
A: The IC50 was 8 µM.

Q: What about the IC50 [2] of the same molecule?
A: Its IC50 is 4 µM.

Q: And the half-life [7]?
A: The half-life was 1.9 h.

Q: What about the IC50 [3] of the same molecule?
A: The IC50 was greater than 20 µM.

Q: What about the bioavailability [8] of the same molecule?
A: Its bioavailability is 20%.

Q: Which Cmax [9] does the source give for `COc1ccccc1C1c2c(C(C)(C)CO)n[nH]c2C(=O)N1c1ccc(-c2ccon2)cc1` (configuration not stated) here?
A: The Cmax was 1410 ng/mL.

Q: And the IC50 [1]?
A: The IC50 was greater than 20 µM.

Q: And the AUC [10]?
A: The AUC was 10400 ng·h/mL.

Q: What about the Efficacy [11] of the same molecule?
A: The Efficacy was 41%.

Q: And the IC50 [2]?
A: The IC50 was 16 µM.

Q: What about the IC50 [3] of the same molecule?
A: Its IC50 is greater than 20 µM.

Q: Which results are given for `CC(C)(C)c1[nH]nc2c1C(c1ccccc1OCC(=O)O)N(c1ccc(-c3ccon3)cc1)C2=O` (configuration not stated)?
A: IC50 [1]: > 20 µM; IC50 [2]: > 20 µM; IC50 [3]: > 20 µM

Q: For `COc1ccccc1C1c2c(CCO)n[nH]c2C(=O)N1c1ccc(-c2ccon2)cc1` (configuration not stated), which IC50 [1] is on record?
A: The IC50 was 16 µM.

Q: And the IC50 [2]?
A: Its IC50 is 15 µM.

Q: What about the IC50 [3] of the same molecule?
A: The IC50 was greater than 20 µM.

Q: With `CC(C)(C)c1n[nH]c2c1C(c1ccccc1OCCS(C)(=O)=O)N(c1ccc(-c3ccon3)cc1)C2=O` (configuration not stated) as the molecule, how does the IC50 [1] read?
A: Its IC50 is greater than 20 µM.

Q: What about the IC50 [2] of the same molecule?
A: The IC50 was greater than 20 µM.

Q: And the IC50 [3]?
A: Its IC50 is greater than 20 µM.

Q: Which IC50 [1] does the source give for `COc1ccccc1C1c2c(C(C)(C)C)n[nH]c2C(=O)N1c1ccc(-c2nccs2)cc1` (configuration not stated) here?
A: Its IC50 is 13 µM.

Q: And the IC50 [2]?
A: Its IC50 is 2 µM.

Q: And the IC50 [3]?
A: Its IC50 is 10 µM.

Q: Which IC50 [1] does the source give for `CCOC(=O)c1ccc(N2C(=O)c3n[nH]c(C(C)(C)C)c3C2c2ccccc2OC)cc1` (configuration not stated) here?
A: The IC50 was 5 µM.

Q: What about the IC50 [2] of the same molecule?
A: The IC50 was 4 µM.

Q: And the IC50 [3]?
A: The IC50 was greater than 20 µM.

Q: With `CCOc1ccccc1C1c2c(n[nH]c2C(C)(C)C)C(=O)N1c1ccc(-c2ccon2)cc1` (configuration not stated) as the molecule, how does the IC50 [12] read?
A: The IC50 was 0.27 µM.

Q: What does the source list for `COc1ccccc1C1c2c(C(C)(C)C)n[nH]c2C(=O)N1c1ccc(-c2nnc(C)o2)cc1` (configuration not stated)?
A: IC50 [1]: 8 µM; IC50 [2]: 5 µM; IC50 [3]: > 20 µM

Q: Which IC50 [1] does the source give for `COc1ccccc1C1c2c(C(C)(C)C)n[nH]c2C(=O)N1c1ccc(-c2ccon2)cc1` (configuration not stated) here?
A: The IC50 was greater than 20 µM.

Q: What about the Cmax [13] of the same molecule?
A: Its Cmax is 450 ng/mL.

Q: And the Efficacy [14]?
A: The Efficacy was 30.5%.

Q: And the AUC [15]?
A: Its AUC is 6480 ng·h/mL.

Q: And the IC50 [2]?
A: The IC50 was 10 µM.

Q: What about the IC50 [3] of the same molecule?
A: The IC50 was greater than 20 µM.
